From article PMC5699463 (Journal of the American Chemical Society, 2017)
In brackets after ≈: the same amount, converted by molar mass.

Legend:
TarGH = TarGH (Staphylococcus aureus, UniProt Q2G2X5); test: ATPase activity of reconstituted TarGH in proteoliposomes; format: biochemical; details: 1.0 µM compound; compared with TarH E169Q mutant
[1] = tested on: Lipid II pool levels in S. aureus; test: Assay to detect Lipid II abundance after antibiotic treatment; format: cell-based, Staphylococcus aureus; details: S. aureus cultures treated for ten minutes
Summary of the method: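 S. aureus cultures were exposed for 10 min to test compound or to peptidoglycan-synthesis inhibitor controls that either deplete or accumulate Lipid II. Lipid II was then extracted and labelled with biotin-d-Lys to measure its pool level.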

wildtype B. subtilis = test: Disk diffusion assay against wildtype B. subtilis; format: cell-based, Bacillus subtilis
[2] = tested on: wildtype S. aureus (Newman); test: Growth inhibition; format: cell-based, Staphylococcus aureus
[3] = tested on: B. subtilis strain KS002 (TagGH replaced with S. aureus TarGH); test: Disk diffusion assay against B. subtilis strain KS002 expressing S. aureus TarGH; format: cell-based, Bacillus subtilis; details: strain expressing the S. aureus transporter
[4] = tested on: S. aureus ΔtarO knockout strain; test: Counterscreen: growth inhibition of WTA null; format: cell-based, Staphylococcus aureus
Summary of the method: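 Library compounds were screened in duplicate at ~15 µM final against wildtype S. aureus Newman. In parallel they were counterscreened against the WTA-null ΔtarO strain to find growth inhibition that is suppressed when WTA is absent. Growth was read as OD600 and averaged over the duplicates.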

B. subtilis = test: Growth inhibition of B. subtilis; format: cell-based, Bacillus subtilis

Compound | ATPase activity of the WT transporter in the presence of compound (TarGH) | effect on Lipid II pool levels [1] | zone of inhibition (wildtype B. subtilis) | minimum inhibitory concentration (MIC) [2] [µg/mL] | MIC relative to that of targocil ([2]; compared with targocil) | zone of inhibition [3] | activity against the ΔtarO strain [4] | growth inhibition of B. subtilis (B. subtilis)
Cc1c(CC(=O)N2CCC[C@H]2C(=O)O)c(=O)oc2c(C)c3occ(-c4ccc(Cl)cc4)c3cc12 [Compound 2] | comparable to that of a TarGH mutant containing a mutation that impairs ATP hydrolysis | depleted Lipid II | did not show a zone of inhibition | 0.125 (≈ 0.26 µM) | eight-fold lower | dose-dependent inhibition zone | no activity | did not inhibit growth
CCN(CC)c1nc2c(S(=O)(=O)c3ccc(Cl)cc3)nnn2c2cc(OC)c(OC)cc12 [targocil] |  | depleted Lipid II |  |  |  |  |  | 
bacitracin |  | depleted Lipid II |  |  |  |  |  | 
